Experimental data from ChEMBL document CHEMBL1155202, “Synthesis and anticancer activity of novel 3,4-diarylthiazol-2(3H)-ones (imines)” (Bioorg Med Chem Lett, 2009).

What was measured:
CCRF-CEM = test: Anticancer activity against human CCRF-CEM cells after 72 hrs; format: functional, cell-based
Method in brief: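 CEM human leukemia cells were exposed to compounds. IC50 was defined as the concentration required to inhibit 50% of cell proliferation.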

HepG2 [1] = test: Anticancer activity against human HepG2 cells after 72 hrs; format: functional, cell-based; conditions: HepG2, 72 h
Method in brief: (§1)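 Solid human tumour lines (liver Bel-7402, HepG2, SMMC-7721; breast MCF-7; pancreatic SW-1990; colon HCT116) were exposed to compounds. IC50 was taken as the concentration inhibiting 50% of cell proliferation. CA-4 served as positive control.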

SMMC-7721 = test: Anticancer activity against human SMMC7721 cells after 72 hrs; format: functional, cell-based; conditions: SMMC-7721, 72 h; method in brief: as §1
SW1990 = test: Anticancer activity against human SW1990 cells after 72 hrs; format: functional, cell-based; conditions: SW1990, 72 h; method in brief: as §1
HepG2 [2] = test: Cell cycle arrest in human HepG2 cells assessed as increase in G2/M phase cells after 20 hrs by flow cytometry using propidium iodide staining; format: functional, cell-based; conditions: for EC50: HepG2, 20 h
Method in brief: (§2)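 HepG2 cells were left untreated or treated with compounds across a dose range for 20 h at 37 °C. CA-4 served as positive control. Cell-cycle phase distribution (G1, S, G2/M fractions) was then analysed by flow cytometry.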

Bel-7402 = test: Anticancer activity against human Bel7402 cells after 72 hrs; format: functional, cell-based; conditions: Bel-7402, 72 h; method in brief: as §1
MCF7 = test: Anticancer activity against human MCF7 cells after 72 hrs; format: functional, cell-based; conditions: MCF7, 72 h; method in brief: as §1
HCT-116 = test: Anticancer activity against human HCT116 cells after 72 hrs; format: functional, cell-based; conditions: HCT-116, 72 h; method in brief: as §1
HepG2 [3] = test: Cell cycle arrest in human HepG2 cells assessed as decrease in S phase cells after 20 hrs by flow cytometry using propidium iodide staining; format: functional, cell-based; method in brief: as §2
HepG2 [4] = test: Cell cycle arrest in human HepG2 cells assessed as decrease in G1 phase cells after 20 hrs by flow cytometry using propidium iodide staining; format: functional, cell-based; method in brief: as §2
HepG2 [5] = test: Ratio of Compound EC50 to Combrestatin A4 EC50 for cell cycle arrest in human HepG2 cells assessed as increase in G2/M phase cells after 20 hrs by flow cytometry using propidium iodide staining; format: functional

COc1ccc(-n2c(-c3cc(OC)c(OC)c(OC)c3)c(Cl)sc2=O)cc1
IC50 (CCRF-CEM): 13.8 µM

COc1ccc(-n2c(-c3cc(OC)c(OC)c(OC)c3)csc2=O)cc1[N+](=O)[O-]
IC50 (CCRF-CEM): 2.7 µM

COc1ccc(-c2c(Cl)sc(=O)n2-c2cc(OC)c(OC)c(OC)c2)cc1N
IC50 (HepG2 [1]): 96 µM
IC50 (SMMC-7721): 118 µM
IC50 (SW1990): 56.7 µM
EC50 (HepG2 [2]): > 250 µM
IC50 (Bel-7402): 23.4 µM
IC50 (MCF7): 52.5 µM
IC50 (CCRF-CEM): 0.12 µM
IC50 (HCT-116): 85.1 µM

COc1ccc(-n2c(-c3cc(OC)c(OC)c(OC)c3)c(Cl)sc2=O)cc1N
IC50 (CCRF-CEM): 16.2 µM

COc1ccc(-n2c(-c3cc(OC)c(OC)c(OC)c3)csc2=N)cc1
IC50 (CCRF-CEM): 13.2 µM

COc1ccc(-n2c(-c3cc(OC)c(OC)c(OC)c3)csc2=O)cc1
IC50 (CCRF-CEM): 14.9 µM

COc1ccc(-c2csc(=N)n2-c2cc(OC)c(OC)c(OC)c2)cc1
IC50 (CCRF-CEM): 1.5 µM

COc1ccc(-n2c(-c3cc(OC)c(OC)c(OC)c3)c(Cl)sc2=O)cc1[N+](=O)[O-]
IC50 (CCRF-CEM): > 20 µM

COc1ccc(-c2c(Cl)sc(=O)n2-c2cc(OC)c(OC)c(OC)c2)cc1
IC50 (CCRF-CEM): > 20 µM

COc1ccc(/C=C\c2cc(OC)c(OC)c(OC)c2)cc1O [COMBRETASTATIN A4]
IC50 (HepG2 [1]): 0.006 µM
IC50 (SMMC-7721): 0.29 µM
IC50 (SW1990): 0.25 µM
EC50 (HepG2 [2]): < 0.03 µM
IC50 (Bel-7402): 1.72 µM
IC50 (MCF7): 0.03 µM
IC50 (CCRF-CEM): 0.002 µM
IC50 (HCT-116): 0.006 µM

COc1ccc(-c2csc(=N)n2-c2ccc(OC)cc2)cc1
IC50 (CCRF-CEM): > 20 µM

COc1ccc(-c2c(Cl)sc(=O)n2-c2cc(OC)c(OC)c(OC)c2)cc1[N+](=O)[O-]
IC50 (CCRF-CEM): 7.5 µM

COc1ccc(-c2csc(=O)n2-c2cc(OC)c(OC)c(OC)c2)cc1[N+](=O)[O-]
IC50 (CCRF-CEM): 8.2 µM

COc1ccc(-c2csc(=O)n2-c2cc(OC)c(OC)c(OC)c2)cc1
IC50 (CCRF-CEM): 1.8 µM

COc1ccc(-c2csc(=O)n2-c2cc(OC)c(OC)c(OC)c2)cc1N
IC50 (HepG2 [1]): 4.5 µM
Activity (HepG2 [3]): Dose-dependent effect
IC50 (SMMC-7721): 7.4 µM
Activity (HepG2 [4]): Dose-dependent effect
IC50 (SW1990): 20.3 µM
Activity (HepG2 [2]): Dose-dependent effect
EC50 (HepG2 [2]): 3.89 µM
IC50 (Bel-7402): 3.3 µM
IC50 (MCF7): 4.4 µM
IC50 (CCRF-CEM): 0.24 µM
IC50 (HCT-116): 3.4 µM
Ratio EC50 (HepG2 [5]): 130

COc1ccc(-n2c(-c3cc(OC)c(OC)c(OC)c3)csc2=O)cc1N
IC50 (CCRF-CEM): 10.1 µM
